Here are results for two molecules from ChEMBL document CHEMBL1795311, “Synthesis, antiproliferative activity, and mechanism of action of a series of 2-{[(2E)-3-phenylprop-2-enoyl]amino}benzamides” (Eur J Med Chem, 2011).

The source made the active and inactive calls. The calls are words filed in the database; no cut-off is given here.

The test system of data set [1] is SNB-19. Kind of data set: Growth inhibition of human SNB19 cells after 48 hrs by SRB assay. The class given is functional. The settings on record: SNB-19, 48 h. In short, it runs like this: (§1)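 Run by the NCI Developmental Therapeutics Program: cells in RPMI 1640 with 5% FBS and 2 mM L-glutamine, plated at 5000–40,000 cells/well and grown 24 h before dosing. Drug (DMSO stock) given at five concentrations for 48 h at 37 °C, 5% CO2. Adherent cells fixed with cold TCA, stained with 0.4% SRB and read at 515 nm. GI50, TGI and LC50 taken from the time-zero, control and treated absorbances.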
(The SRB assay estimates cell density from bound dye.)

For data set [2], the system named is Mus musculus. The data set is described as follows: Toxicity in non-tumorated mouse at 400 mg/kg. The class given is organism-based. Also on record: dose 400 mg/kg. The following applies: in vivo. The procedure, abridged: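 Run by the NCI in vivo toxicity assay in non-tumored mice, at a dose of 400 mg/kg.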
The subject of data set [3] is PtK2. Kind of data set: Inhibition of tubulin polymerization in Potorous tridactylus PtK2 cells assessed as microtubule disruption at 10 uM after 24 hrs by immunofluorescence microscopy. Format: cell-based. The procedure, abridged: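 PtK2 (Potorous tridactylis kidney) cells treated 24 h at 37 °C at 10 μM. Then fixed and stained directly with Cy3-anti-β-tubulin and FITC-anti-β-actin monoclonal antibodies and imaged by epifluorescence microscopy. Combretastatin A-4 (1 μM) and latrunculin A (1 μM) used as references.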

Data set [4] is described as follows: Growth inhibition of human Hs 578T cells after 48 hrs by SRB assay. The class given is functional. The procedure, abridged:
(§2)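 NCI DTP panel cells grown in RPMI 1640 with 5% FBS and 2 mM L-glutamine, preincubated 24 h, then given five concentrations (10-fold or ½-log dilutions from DMSO stock) for 48 h at 37 °C. Cells fixed with TCA, stained with SRB, absorbance read at 515 nm, with time-zero plates as reference.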

For data set [5], the system named is SK-MEL-5. Kind of data set: Growth inhibition of human SK-MEL-5 cells after 48 hrs by SRB assay. The class given is functional. The settings on record: SK-MEL-5, 48 h. The procedure, abridged:
as §1

For data set [6], the species on record is Bos taurus. Kind of data set: Inhibition of purified bovine brain tubulin polymerization by turbidimetry. The procedure, abridged:
(§3)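 Purified bovine brain tubulin. Reaction mixtures preincubated at 30 °C without GTP, chilled on ice, then given 0.4 mM GTP at 0 °C. Temperature jumped to 30 °C and held 20 min while turbidity was followed spectrophotometrically. Maximal rate and extent of assembly compared with a control run in the same experiment. Concentrations tested up to 40 μM.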

The subject of data set [7] is K562. The data set is described as follows: Cell cycle distribution in human K562 cells assessed as blocked at M phase at 1 uM after 24 hrs by ethidium bromide/acridine orange staining (reference value: 1%). Format: functional. The procedure, abridged:
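K562 exposed to 1 μM for 24 h, then stained with ethidium bromide and acridine orange. The percentage of cells arrested in mitosis was scored morphologically; untreated cells served as control.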

The species named for data set [8] is Bos taurus. The data set is described as follows: Inhibition of purified bovine brain tubulin microtubule assembly up to 40 uM. In short, it runs like this:
as §3

Data set [9] has as its system K562. Kind of data set: Growth inhibition of human K562 cells after 48 hrs by trypan blue assay. The class given is functional, cell-based. The following applies: K562, 48 h.
For data set [10], the system named is K562. The data set is described as follows: Induction of apoptosis in human K562 cells assessed as accumulation of hypodiploid nuclei after 48 hrs by FITC- conjugated annexin-V/propidium iodide based flow cytometry. The following applies: K562, 48 h. The class given is functional, cell-based. In short, it runs like this:
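K562 cells treated with various concentrations for 48 h. Apoptosis scored as the percentage of hypodiploid nuclei in the sub-G0–G1 peak after hypotonic propidium iodide staining (50 μg/ml in 0.1% sodium citrate, 0.03% NP-40, 30 min), measured by flow cytometry. Annexin-V-FITC/PI staining, 15 min at 20 °C, also read by flow cytometry. Mean ±SE shown.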

The subject of data set [11] is OVCAR-4. The data set is described as follows: Growth inhibition of human OVCAR4 cells after 48 hrs by SRB assay. The class given is functional. The following applies: OVCAR-4, 48 h. The procedure, abridged:
as §2

For data set [12], the system named is K562. The data set is described as follows: Cell cycle distribution in human K562 cells assessed as decrease in accumulation at G0/G1 phase at 1 to 4 uM after 24 hrs by flow cytometry. Format: functional, cell-based. In short, it runs like this: (§4)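 K562 exposed 24 h to 1, 2 or 4 μM. Washed cells resuspended in hypotonic propidium iodide (50 μg/ml in 0.1% sodium citrate plus 0.03% NP-40), incubated 30 min. DNA-content histograms acquired by flow cytometry give the G0–G1, S and G2-M fractions.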
(A flow cytometer gives signals particle by particle.)

The subject of data set [13] is OVCAR-3. Kind of data set: Growth inhibition of human OVCAR3 cells after 48 hrs by SRB assay. Format: functional. The settings on record: OVCAR-3, 48 h. The procedure, abridged: as §2
For data set [14], the system named is PtK2. The data set is described as follows: Binding affinity to actin in Potorous tridactylus PtK2 cells at 10 uM. The class given is cell-based. In short, it runs like this:
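PtK2 (Potorous tridactylus kidney) cells treated 24 h at 37 °C, then fixed and stained by direct immunofluorescence with Cy3-anti-β-tubulin and FITC-anti-β-actin monoclonals. Microtubule and microfilament networks were examined by epifluorescence microscopy.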

Data set [15] relates to K562. Kind of data set: Induction of apoptosis in human K562 cells assessed as induction in morphological alterations at 2 uM after 24 hrs ny phase contrast invertoscope. The class given is functional, cell-based. The procedure, abridged: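 Living K562 cells in culture medium, exposed 24 h to 2, 5 or 10 μM or left untreated, then viewed by phase contrast invertoscope at 40× magnification for morphologic alterations.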

The test system of data set [16] is HCT-116. The data set is described as follows: Growth inhibition of human HCT116 cells after 48 hrs by SRB assay. Format: functional. The following applies: HCT-116, 48 h. The procedure, abridged: as §2
Data set [17] relates to NCI-H522. Kind of data set: Growth inhibition of human NCI-H522 cells after 48 hrs by SRB assay. Format: functional. The following applies: NCI-H522, 48 h. In short, it runs like this:
as §2

Data set [18] concerns HCC 2998. The data set is described as follows: Growth inhibition of human HCC2998 cells after 48 hrs by SRB assay. The class given is functional. The following applies: HCC 2998, 48 h. In short, it runs like this: as §2
Data set [19] deals with K562. Kind of data set: Cell cycle distribution in human K562 cells assessed as increase in accumulation at G2/M phase at 1 to 4 uM after 24 hrs by flow cytometry. Format: functional, cell-based. In short, it runs like this:
as §4

The subject of data set [20] is UO-31. Kind of data set: Growth inhibition of human UO31 cells after 48 hrs by SRB assay. The class given is functional. The settings on record: UO-31, 48 h. In short, it runs like this: as §1
Data set [21] has as its system U-251. Kind of data set: Growth inhibition of human U251 cells after 48 hrs by SRB assay. Format: functional. The settings on record: U-251, 48 h. The procedure, abridged:
as §1

Data set [22] deals with MDA-MB-435. Kind of data set: Growth inhibition of human MDA-MB-435 cells after 48 hrs by SRB assay. The settings on record: MDA-MB-435, 48 h. The class given is functional. In short, it runs like this: as §2
Data set [23] has as its system NCI/ADR-RES. The data set is described as follows: Growth inhibition of human NCI/ADR-RES cells after 48 hrs by SRB assay. Format: functional. In short, it runs like this: as §2
Data set [24] has as its system MDA-MB-468. The data set is described as follows: Growth inhibition of human MDA-MB-468 cells after 48 hrs by SRB assay. The settings on record: MDA-MB-468, 48 h. Format: functional. The procedure, abridged: as §2

As for `NC(=O)c1cc(I)ccc1NC(=O)/C=C/c1ccccc1`, the GI50 was determined as 586 nM in [1]; 375 nM in [4]; 383 nM in data set [5]; 1840 nM in data set [11]; 353 nM in data set [13]; 430 nM in [16]. Moreover, the GI50 in [17] stood at 303 nM; in data set [18], 1250 nM; in [20] it was 3.53 µM; in data set [21], 501 nM. The results for the Activity result in data set [2] and in data set [7] were “Non-toxic” and 35%, respectively. For the same molecule, the outcome in [3], in [6], in data set [12], in [14], in data set [15] and in data set [19] was Active. The result in [8] was inactive. The same molecule displayed an IC50 in [9] of 570 nM. The AC50 in data set [10] stood at 3.7 µM.

As to `NC(=O)c1cc(Cl)ccc1NC(=O)/C=C/c1ccccc1`, the GI50 in data set [1] stood at 3180 nM; in [22], 492 nM; in data set [4], 2040 nM; in [5], 373 nM; in data set [23] it was 2240 nM; in [24], 1170 nM. Moreover, the GI50 in data set [11] worked out at 2770 nM; in [13], 1300 nM; in data set [16] it was 1980 nM; in [17], 2080 nM; in data set [18] it was 487 nM; in [20] it was 3.57 µM. In data set [21], the concentration for 50% growth inhibition (GI50) turned out to be 2140 nM. Moreover, the IC50 in data set [9] was 2500 nM.

As a reminder, the GI50 is the concentration giving 50% growth inhibition. The IC50 is the concentration at which inhibition is half-maximal. For orientation: AC50 means the concentration at which the activity in the assay is half-maximal.
